The text below walks through data of publication PMC6415968 (Organic letters, 2018).

Experiment [1] has as its target T1, ERβ (Homo sapiens, UniProt Q92731). Conditions: ref HsiehRW; RajanSS; SharmaSK; GreeneGL Steroids, 2008, 73, 59–68; cited from earlier work.
For experiment [2], the system named is AsPC-1 human tumor cell line (pancreatic cancer). Briefly: growth inhibition assay, AsPC-1. It is filed as cell-based. Conditions: ASPC1. Put shortly: (§1)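 Simple growth-inhibition assay in two human cancer lines, MDA-MB-231 (breast) and AsPC-1 (pancreatic), run without a particular target in mind. Cells exposed to a range of test compound concentrations, highest 40 μM. GI50 (μM) read.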

Experiment [3] deals with T1, ERβ. The experiment is described as follows: estrogen receptor β antagonist assay. The class given is cell-based. The note with it: concentrations up to 10 μM.
A further experiment concerns cells (mitosis). The experiment is described as follows: mitotic arrest in cells. It is filed as cell-based.
For another experiment, the system named is CLK1,2,4. The experiment is described as follows: established model for inhibition of CLK1,2,4 in cells. The class given is cell-based.
A further experiment has as its target DYRK1A (Homo sapiens, UniProt Q13627). Briefly: Kd determination DYRK1A. The class given is binding.
In another experiment the target is CLK2 (Homo sapiens, UniProt P49760). Briefly: Kd determination CLK2. The class given is binding.
In experiment [4] the target is T1, ERβ. Briefly: estrogen receptor β agonist assay. The class given is cell-based.
Experiment [5] relates to 12 human primary cell-based systems. Briefly: BioMAP Diversity PLUS panel. The note with it: comparison with reference database of >4,000 agents.
Experiment [6] has as its target T2, ERα (Homo sapiens, UniProt P03372).
T2 sequence (P03372 1-595): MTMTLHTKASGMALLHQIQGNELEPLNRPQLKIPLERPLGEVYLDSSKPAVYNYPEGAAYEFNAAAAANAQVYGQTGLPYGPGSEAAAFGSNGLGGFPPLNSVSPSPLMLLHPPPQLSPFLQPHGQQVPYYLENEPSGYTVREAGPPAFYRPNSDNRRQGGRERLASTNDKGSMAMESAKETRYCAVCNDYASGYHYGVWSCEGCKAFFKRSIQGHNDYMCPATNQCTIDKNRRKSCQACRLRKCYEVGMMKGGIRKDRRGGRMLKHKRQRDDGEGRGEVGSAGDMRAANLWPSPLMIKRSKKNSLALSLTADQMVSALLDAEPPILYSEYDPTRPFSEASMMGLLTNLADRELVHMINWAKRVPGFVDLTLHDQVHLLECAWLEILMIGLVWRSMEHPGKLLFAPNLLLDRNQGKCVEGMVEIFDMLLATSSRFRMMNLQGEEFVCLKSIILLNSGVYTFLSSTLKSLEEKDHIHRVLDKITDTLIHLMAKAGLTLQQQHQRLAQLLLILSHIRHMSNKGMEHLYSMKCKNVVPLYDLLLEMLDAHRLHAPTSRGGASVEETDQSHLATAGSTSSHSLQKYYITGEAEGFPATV
The experiment is described as follows: estrogen receptor α antagonist assay. It is filed as cell-based. Conditions: concentrations up to 10 μM.

The target in another experiment is cdc-2-like kinase CLK4 (Homo sapiens, UniProt Q9HAZ1). The experiment is described as follows: Kd determination CLK4. It is filed as binding.
Experiment [7] concerns MDA-MB-231 human breast cancer cells. Briefly: growth inhibition assay, MDA-MB-231. It is filed as cell-based. The method, boiled down: as §1
Experiment [8] addresses T2, ERα. Briefly: estrogen receptor α agonist assay. It is filed as cell-based. Conditions: estrogen receptor agonism.
In a further experiment the test system is panel of 468 kinases. The experiment is described as follows: KINOMEscan panel of 468 kinases. The class given is binding. The note with it: kinases bound divided by distinct kinases tested.
The target in another experiment is CLK1 (Homo sapiens, UniProt P49759). The experiment is described as follows: Kd determination CLK1. The class given is binding.

Converted amounts (≈) assume the structure as drawn. “And” between values parts separate entries of the source, which are not always exact repeats. Equal entries are not always repeated. “Also recorded” adds a separate entry of the source.

By GI50 is commonly meant the concentration that inhibits growth by half. A higher GI50 goes with lower sensitivity of the cells. Broadly, the Kd is the equilibrium constant for the complex coming apart. What is called EC50 is the midpoint of the concentration-response curve.

T1 sequence (Q92731 whole entry): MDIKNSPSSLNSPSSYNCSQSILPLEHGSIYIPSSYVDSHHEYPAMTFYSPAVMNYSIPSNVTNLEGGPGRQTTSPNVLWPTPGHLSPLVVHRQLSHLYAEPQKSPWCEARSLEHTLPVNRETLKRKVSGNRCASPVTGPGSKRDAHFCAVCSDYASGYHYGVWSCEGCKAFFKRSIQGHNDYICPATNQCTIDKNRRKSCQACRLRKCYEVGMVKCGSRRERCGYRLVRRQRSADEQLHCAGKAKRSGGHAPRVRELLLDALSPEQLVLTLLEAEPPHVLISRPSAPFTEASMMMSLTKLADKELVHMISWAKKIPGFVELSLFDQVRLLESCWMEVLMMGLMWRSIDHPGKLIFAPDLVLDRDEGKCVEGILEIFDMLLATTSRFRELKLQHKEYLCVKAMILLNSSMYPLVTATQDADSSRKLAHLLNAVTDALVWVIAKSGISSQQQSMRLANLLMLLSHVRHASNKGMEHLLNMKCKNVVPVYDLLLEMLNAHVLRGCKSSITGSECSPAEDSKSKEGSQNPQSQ
Sequence of CLK2 (P49760 whole entry): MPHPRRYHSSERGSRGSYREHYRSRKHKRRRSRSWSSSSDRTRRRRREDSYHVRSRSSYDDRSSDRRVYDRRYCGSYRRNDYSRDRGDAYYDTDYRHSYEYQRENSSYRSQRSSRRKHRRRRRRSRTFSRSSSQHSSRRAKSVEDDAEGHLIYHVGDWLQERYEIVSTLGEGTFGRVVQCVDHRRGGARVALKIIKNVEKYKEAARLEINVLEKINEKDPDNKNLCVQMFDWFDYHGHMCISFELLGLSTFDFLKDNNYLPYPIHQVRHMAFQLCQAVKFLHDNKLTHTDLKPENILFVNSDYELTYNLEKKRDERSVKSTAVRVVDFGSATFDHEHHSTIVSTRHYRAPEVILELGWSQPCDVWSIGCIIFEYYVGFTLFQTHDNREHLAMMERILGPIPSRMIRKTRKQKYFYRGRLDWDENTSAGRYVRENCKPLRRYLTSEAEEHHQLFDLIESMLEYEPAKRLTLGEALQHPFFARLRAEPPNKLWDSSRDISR
Sequence of cdc-2-like kinase CLK4 (Q9HAZ1 whole entry): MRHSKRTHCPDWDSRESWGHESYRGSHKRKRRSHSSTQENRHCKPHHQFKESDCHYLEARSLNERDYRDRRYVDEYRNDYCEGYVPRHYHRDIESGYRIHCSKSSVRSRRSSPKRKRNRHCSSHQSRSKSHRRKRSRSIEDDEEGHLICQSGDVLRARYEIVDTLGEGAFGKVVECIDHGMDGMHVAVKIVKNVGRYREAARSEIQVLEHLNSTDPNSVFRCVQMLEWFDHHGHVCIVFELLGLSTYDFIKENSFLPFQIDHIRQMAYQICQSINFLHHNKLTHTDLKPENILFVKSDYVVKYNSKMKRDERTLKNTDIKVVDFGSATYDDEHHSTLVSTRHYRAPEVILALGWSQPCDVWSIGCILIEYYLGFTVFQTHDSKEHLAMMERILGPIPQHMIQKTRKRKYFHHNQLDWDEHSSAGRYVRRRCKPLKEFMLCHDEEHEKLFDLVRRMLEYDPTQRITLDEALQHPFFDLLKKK
Sequence of CLK1 (P49759 whole entry): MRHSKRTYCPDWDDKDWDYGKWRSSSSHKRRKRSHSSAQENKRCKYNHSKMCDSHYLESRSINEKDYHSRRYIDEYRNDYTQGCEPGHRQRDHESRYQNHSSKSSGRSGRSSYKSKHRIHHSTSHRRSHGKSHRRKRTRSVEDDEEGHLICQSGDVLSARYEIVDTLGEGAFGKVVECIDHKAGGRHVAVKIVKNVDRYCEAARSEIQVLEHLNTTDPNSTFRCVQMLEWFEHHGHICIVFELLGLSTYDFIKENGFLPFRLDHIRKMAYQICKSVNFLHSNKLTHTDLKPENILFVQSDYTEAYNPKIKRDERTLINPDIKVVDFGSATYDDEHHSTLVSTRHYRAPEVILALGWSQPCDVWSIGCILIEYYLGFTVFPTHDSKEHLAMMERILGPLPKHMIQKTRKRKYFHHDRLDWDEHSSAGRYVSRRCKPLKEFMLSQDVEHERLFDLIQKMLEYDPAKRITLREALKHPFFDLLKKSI

As for `C[C@]12CCc3c(ccc4cc(O)ccc34)[C@@H]1CC[C@@H]2O` [17-β-dihydroequilenin], the “shift in selectivity for agonism of ER-β” value at ERβ [1] is reported as “related shift in selectivity for agonism of ER-β”.

With `C[C@]12CCc3c(ccc4ccc(O)cc34)[C@@H]1C[C@@H](O)C2` [VII, estra-1,3,5(10),6,8-pentaene-2,16α-diol], the GI50 in experiment [2] was ~0.5 µg/mL and 2 µM; in experiment [7], ~0.2 µg/mL (≈ 0.745 µM). Besides, the “antagonist activity at ERβ” value on ERβ [3] is listed as “not showing activity as an antagonist”. The mitotic arrest result with cells (mitosis) is reported as “arrests cells in mitosis; also recorded: induces mitotic arrest in cells”. The “CLK inhibitory activity in cells” value in the experiment on CLK1,2,4 is given as “no evidence of CLK inhibitory activity in cells”. The Kd on DYRK1A worked out at 2000 nM; at CLK2, 2000 nM; on cdc-2-like kinase CLK4, 350 nM; at CLK1, 1400 nM. Also, the concentration for a half-maximal effect (EC50) on ERβ [4] was 21 nM. Also, the “shift in selectivity favoring agonism of ERβ over ERα in comparison to 17-β-estradiol” value at ERβ [4] (ERβ vs ERα, relative to 17-β-estradiol) is ~4 fold. For the same compound, the “BioMAP phenotypic profile similarity to reference agents” value in experiment [5] was “favorable comparison to both 17-β estradiol (a dual ERα and ERβ agonist) as well as 2-methoxyestradiol; also recorded: correlation with several microtubule targeting agents (combretastatin A4, 2-methoxyestradiol and paclitaxel); also recorded: related to the clinically relevant microtubule-targeting agent paclitaxel; also recorded: phenotypically related to paclitaxel”. Moreover, the “antagonist activity at ERα” value at ERα [6] was “not showing activity as an antagonist”. At ERα [8], the “agonist potency order ERβ vs ERα” value is reported as “potency for ERβ > ERα”. Further, the “S-score(35)” value with panel of 468 kinases was 0.03.
